From ChEMBL document CHEMBL1949600, “Lipophilic hydroxytyrosol esters: fatty acid conjugates for potential topical administration” (J Nat Prod, 2011) come the findings set out here.

Series [1] can be described thus: Octanol-water partition coefficient, log Kow of the compound by HPLC analysis. The note with it: read-out: log KOW. Format: physicochemical. The method, boiled down:
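Reversed-phase HPLC method for log Kow, calibrated with reference standards of known log Kow. Naphthalene (log Kow 3.3) was the most lipophilic standard. Compounds too lipophilic to be resolved were assigned a log Kow above 3.3.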

The nature of series [2]: Percutaneous permeability through human SCE membrane in Franz diffusion cell after 12 hrs by UV-Vis spectrophotometry relative to hydroxytyrosol. In kind it is ADME. The method, boiled down: (§1)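 Franz cells (0.75 cm² area, 4.75 mL receptor) with human stratum corneum/viable epidermis from fresh abdominal surgical skin, used within 24 h of removal. Non-occlusive, 36 ± 1 °C. Receptor sampled hourly up to 12 h, each sample replaced with fresh phase. UV-vis at each compound's λmax against calibration (0.5–25 μg/mL in EtOH). At least three cells, triplicate, mean ± SD.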

Series [3] can be described thus: Percutaneous permeability through human SCE membrane in Franz diffusion cell after 12 hrs by UV-Vis spectrophotometry. Format: ADME. The method, boiled down: as §1

The structures appear in SMILES notation.

In the case of `CCCCCCCC/C=C/CCCCCCCC(=O)OCCc1ccc(O)c(O)c1`, the logP in series [1] is above 3.3.
With `CCCC(=O)OCCc1ccc(O)c(O)c1` [HYDROXYTYROSOL BUTANOATE], the logP in series [1] came out at 1.64. In addition, the “fold change (FC)” value in series [2] came to 1.8.
The matching figures for `CCCCCCCCCCCCCCCC(=O)OCCc1ccc(O)c(O)c1` [HYDROXYTYROSOL PALMITATE]: above 3.3 and 1.7.
On to `CCCCCCCCCC(=O)OCCc1ccc(O)c(O)c1` [HYDROXYTYROSOL DECANOATE], for which the logP in series [1] is above 3.3. Besides, in series [3], the permeability came out at 64.18%. In series [2], the “fold change (FC)” value worked out at 2.2.
`CCCCCCCCCCCCCCCCCC(=O)OCCc1ccc(O)c(O)c1` [HYDROXYTYROSOL STERATE]: in series [1], the logP is above 3.3. Also, in series [2], the “fold change (FC)” value is recorded as 1.7.
In the case of `OCCc1ccc(O)c(O)c1` [HYDROXYTYROSOL], the logP in series [1] is 0.809.
As for `CCCCCCCC/C=C\CCCCCCCC(=O)OCCc1ccc(O)c(O)c1`, in series [1], the logP is above 3.3. Further, in series [2], the “fold change (FC)” value was 3.6.
Regarding `CCCCC/C=C\C/C=C\CCCCCCCC(=O)OCCc1ccc(O)c(O)c1`, the logP in series [1] is above 3.3. This compound yielded a permeability in series [3] of 60.52%. The “fold change (FC)” value in series [2] worked out at 2.2.
